Assay type in all cases: functional
One test has as its system Staphylococcus aureus. The test can be described thus: Antibacterial activity against Staphylococcus aureus 209 P(FDA) assessed as inhibition of visible growth after 24 hrs by serial dilution method.
In another test the test system is Klebsiella pneumoniae. Nature of the test: Antibacterial activity against Klebsiella pneumoniae Ottaviani assessed as inhibition of visible growth after 24 hrs by serial dilution method.
The subject of the next test is Escherichia coli. Nature of the test: Antibacterial activity against Escherichia coli MC/35 assessed as inhibition of visible growth after 24 hrs by serial dilution method. Conditions: MC/35, 24 h.
Test [1] concerns Salmonella enterica subsp. enterica serovar Paratyphi B. Nature of the test: Antibacterial activity against Salmonella paratyphi B 0248 K assessed as inhibition of visible growth after 24 hrs by serial dilution method. An outline of the steps: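 Broth tube serial dilution in Brain Heart Infusion medium; inoculum 10^6 cells/mL; incubation 24 h at 35 °C; MIC taken as the lowest antibiotic concentration that prevented visible growth.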

Converted amounts (≈) assume the structure as drawn.

Regarding `COC1/C=C/OC2(C)Oc3c(C)c(O)c4c(c3C2=O)C(=O)C=C(NC(=O)/C(C)=C\C(=O)C2CC2C(O)C(C)C(O)C(C)C(OC(C)=O)C1C)C4=O` (stereo unspecified) [TOLYPOMYCINONE], the MIC in the test on Staphylococcus aureus was 0.5 µg/mL (≈ 0.704 µM).

On to `CO[C@H]1/C=C/O[C@@]2(C)Oc3c(C)c(O)c4c(c3C2=O)C(=O)C(NCc2ccccn2)=C(NC(=O)/C(C)=C\C(=O)[C@@H]2C[C@@H]2[C@H](O)[C@@H](C)[C@@H](O)[C@@H](C)[C@H](OC(C)=O)[C@@H]1C)C4=O`, for which the MIC was 12 µg/mL (≈ 14.7 µM) in the test with Klebsiella pneumoniae, 6 µg/mL (≈ 7.35 µM) in the test with Escherichia coli, < 0.005 µg/mL with Staphylococcus aureus and 25 µg/mL (≈ 30.6 µM) in test [1].

For `CO[C@H]1/C=C/O[C@@]2(C)Oc3c(C)c(O)c4c(c3C2=O)C(=O)C(N(C)C)=C(NC(=O)/C(C)=C\C(=O)[C@@H]2C[C@@H]2[C@H](O)[C@@H](C)[C@@H](O)[C@@H](C)[C@H](OC(C)=O)[C@@H]1C)C4=O`, the minimal inhibitory concentration (MIC) with Klebsiella pneumoniae worked out at 100 µg/mL (≈ 133 µM); in the test on Escherichia coli, 50 µg/mL (≈ 66.4 µM); in the test on Staphylococcus aureus it was 0.025 µg/mL (≈ 0.0332 µM); in test [1], 100 µg/mL (≈ 133 µM).

As to `COc1cc(CNC2=C3NC(=O)/C(C)=C\C(=O)[C@@H]4C[C@@H]4[C@H](O)[C@@H](C)[C@@H](O)[C@@H](C)[C@H](OC(C)=O)[C@H](C)[C@@H](OC)/C=C/O[C@@]4(C)Oc5c(C)c(O)c(c(c5C4=O)C2=O)C3=O)ccc1O`, the MIC is 100 µg/mL (≈ 116 µM) in the test with Klebsiella pneumoniae, 100 µg/mL (≈ 116 µM) in the test on Escherichia coli, < 0.005 µg/mL in the test with Staphylococcus aureus and 100 µg/mL (≈ 116 µM) in test [1].

Regarding `CO[C@H]1/C=C/O[C@@]2(C)Oc3c(C)c(O)c4c(c3C2=O)C(=O)C(NCCc2ccc(O)cc2)=C(NC(=O)/C(C)=C\C(=O)[C@@H]2C[C@@H]2[C@H](O)[C@@H](C)[C@@H](O)[C@@H](C)[C@H](OC(C)=O)[C@@H]1C)C4=O`, the MIC is > 100 µg/mL in the test on Klebsiella pneumoniae, > 100 µg/mL in the test with Escherichia coli, < 0.005 µg/mL in the test on Staphylococcus aureus and > 50 µg/mL in test [1].

`CO[C@H]1/C=C/O[C@@]2(C)Oc3c(C)c(O)c4c(c3C2=O)C(=O)C(NCCN2CCN(C)CC2)=C(NC(=O)/C(C)=C\C(=O)[C@@H]2C[C@@H]2[C@H](O)[C@@H](C)[C@@H](O)[C@@H](C)[C@H](OC(C)=O)[C@@H]1C)C4=O`: the MIC in the test with Klebsiella pneumoniae was found to be 12 µg/mL (≈ 14.1 µM); in the test with Escherichia coli it was 25 µg/mL (≈ 29.4 µM); in the test on Staphylococcus aureus, 0.025 µg/mL (≈ 0.0294 µM); in test [1], 6 µg/mL (≈ 7.05 µM).

As to `CO[C@H]1/C=C/O[C@@]2(C)Oc3c(C)c(O)c4c(c3C2=O)C(=O)C(NCCc2ccccn2)=C(NC(=O)/C(C)=C\C(=O)[C@@H]2C[C@@H]2[C@H](O)[C@@H](C)[C@@H](O)[C@@H](C)[C@H](OC(C)=O)[C@@H]1C)C4=O`, the MIC was 25 µg/mL (≈ 30.1 µM) in the test on Klebsiella pneumoniae, 6 µg/mL (≈ 7.23 µM) with Escherichia coli, < 0.005 µg/mL with Staphylococcus aureus and 12 µg/mL (≈ 14.5 µM) in test [1].

On to `CO[C@H]1/C=C/O[C@@]2(C)Oc3c(C)c(O)c4c(c3C2=O)C(=O)C(NC2CCCCC2)=C(NC(=O)/C(C)=C\C(=O)[C@@H]2C[C@@H]2[C@H](O)[C@@H](C)[C@@H](O)[C@@H](C)[C@H](OC(C)=O)[C@@H]1C)C4=O`, for which the MIC in the test on Staphylococcus aureus stood at 0.25 µg/mL (≈ 0.31 µM).

On to `CO[C@H]1/C=C/O[C@@]2(C)Oc3c(C)c(O)c4c(c3C2=O)C(=O)C=C(NC(=O)C(C)CC(=O)[C@@H]2C[C@@H]2[C@H](O)[C@@H](C)[C@@H](O)[C@@H](C)[C@H](OC(C)=O)[C@@H]1C)C4=O` (stereo partly specified), for which, in the test with Staphylococcus aureus, the MIC was 0.5 µg/mL (≈ 0.702 µM).

In the case of `CO[C@H]1/C=C/O[C@@]2(C)Oc3c(C)c(O)c4c(c3C2=O)C(=O)C(NCc2ccc3c(c2)OCO3)=C(NC(=O)/C(C)=C\C(=O)[C@@H]2C[C@@H]2[C@H](O)[C@@H](C)[C@@H](O)[C@@H](C)[C@H](OC(C)=O)[C@@H]1C)C4=O`, the MIC was > 100 µg/mL in the test on Klebsiella pneumoniae, > 100 µg/mL in the test with Escherichia coli, < 0.005 µg/mL with Staphylococcus aureus and 100 µg/mL (≈ 116 µM) in test [1].

Regarding `CO[C@H]1/C=C/O[C@@]2(C)Oc3c(C)c(O)c4c(c3C2=O)C(=O)C(NCc2ccccc2)=C(NC(=O)C(C)(NCc2ccccc2)CC(=O)[C@@H]2C[C@@H]2[C@H](O)[C@@H](C)[C@@H](O)[C@@H](C)[C@H](OC(C)=O)[C@@H]1C)C4=O` (stereo partly specified), the MIC with Staphylococcus aureus came to 0.25 µg/mL (≈ 0.271 µM).

Regarding `COC(CCNC1=C2NC(=O)/C(C)=C\C(=O)[C@@H]3C[C@@H]3[C@H](O)[C@@H](C)[C@@H](O)[C@@H](C)[C@H](OC(C)=O)[C@H](C)[C@@H](OC)/C=C/O[C@@]3(C)Oc4c(C)c(O)c(c(c4C3=O)C1=O)C2=O)OC`, the MIC with Klebsiella pneumoniae was 50 µg/mL (≈ 60.5 µM); in the test with Escherichia coli, 25 µg/mL (≈ 30.2 µM); in the test with Staphylococcus aureus, 0.005 µg/mL (≈ 0.00605 µM); in test [1] it was 25 µg/mL (≈ 30.2 µM).

Take `CO[C@H]1/C=C/O[C@@]2(C)Oc3c(C)c(O)c4c(c3C2=O)C(=O)C(NCc2ccsc2)=C(NC(=O)/C(C)=C\C(=O)[C@@H]2C[C@@H]2[C@H](O)[C@@H](C)[C@@H](O)[C@@H](C)[C@H](OC(C)=O)[C@@H]1C)C4=O`: the minimal inhibitory concentration (MIC) in the test on Klebsiella pneumoniae is 100 µg/mL (≈ 122 µM); with Escherichia coli, 12 µg/mL (≈ 14.6 µM); in the test on Staphylococcus aureus it was < 0.005 µg/mL; in test [1] it was 12 µg/mL (≈ 14.6 µM).

With `CNC1=C2NC(=O)C(C)(NC)CC(=O)[C@@H]3C[C@@H]3[C@H](O)[C@@H](C)[C@@H](O)[C@@H](C)[C@H](OC(C)=O)[C@H](C)[C@@H](OC)/C=C/O[C@@]3(C)Oc4c(C)c(O)c(c(c4C3=O)C1=O)C2=O` (stereo partly specified), the MIC is > 100 µg/mL in the test with Klebsiella pneumoniae, > 100 µg/mL with Escherichia coli, 0.005 µg/mL (≈ 0.00649 µM) in the test with Staphylococcus aureus and 50 µg/mL (≈ 64.9 µM) in test [1].

Turning to `CO[C@H]1/C=C/O[C@@]2(C)Oc3c(C)c(O)c4c(c3C2=O)C(=O)C(NCc2ccc(N(C)C)cc2)=C(NC(=O)/C(C)=C\C(=O)[C@@H]2C[C@@H]2[C@H](O)[C@@H](C)[C@@H](O)[C@@H](C)[C@H](OC(C)=O)[C@@H]1C)C4=O`, the MIC in the test on Klebsiella pneumoniae is 12 µg/mL (≈ 14 µM); in the test on Escherichia coli, 23 µg/mL (≈ 26.8 µM); in the test on Staphylococcus aureus, < 0.005 µg/mL; in test [1], 12 µg/mL (≈ 14 µM).

In the case of `CO[C@H]1/C=C/O[C@@]2(C)Oc3c(C)c(O)c4c(c3C2=O)C(=O)C(NCc2ccccc2)=C(NC(=O)/C(C)=C\C(=O)[C@@H]2C[C@@H]2[C@H](O)[C@@H](C)[C@@H](O)[C@@H](C)[C@H](OC(C)=O)[C@@H]1C)C4=O`, the MIC in the test with Staphylococcus aureus is < 0.005 µg/mL.

Turning to `CO[C@H]1/C=C/O[C@@]2(C)Oc3c(C)c(O)c4c(c3C2=O)C(=O)C(NCCNc2ccc([N+](=O)[O-])cn2)=C(NC(=O)/C(C)=C\C(=O)[C@@H]2C[C@@H]2[C@H](O)[C@@H](C)[C@@H](O)[C@@H](C)[C@H](OC(C)=O)[C@@H]1C)C4=O`, the MIC is > 50 µg/mL in the test on Klebsiella pneumoniae, > 50 µg/mL in the test on Escherichia coli, < 0.025 µg/mL in the test on Staphylococcus aureus and > 50 µg/mL in test [1].

On to `CO[C@H]1/C=C/O[C@@]2(C)Oc3c(C)c(O)c4c(c3C2=O)C(=O)C(NCCCN2CCC(=O)C2)=C(NC(=O)/C(C)=C\C(=O)[C@@H]2C[C@@H]2[C@H](O)[C@@H](C)[C@@H](O)[C@@H](C)[C@H](OC(C)=O)[C@@H]1C)C4=O`, for which the MIC in the test with Escherichia coli was determined as 50 µg/mL (≈ 58.8 µM); in the test with Staphylococcus aureus it was 0.005 µg/mL (≈ 0.00588 µM); in test [1] it was 25 µg/mL (≈ 29.4 µM).

Turning to `CO[C@H]1/C=C/O[C@@]2(C)Oc3c(C)c(O)c4c(c3C2=O)C(=O)C(NCCCN2CCN(C)CC2)=C(NC(=O)/C(C)=C\C(=O)[C@@H]2C[C@@H]2[C@H](O)[C@@H](C)[C@@H](O)[C@@H](C)[C@H](OC(C)=O)[C@@H]1C)C4=O`, the minimum inhibitory concentration (MIC) in the test on Klebsiella pneumoniae turned out to be 25 µg/mL (≈ 28.9 µM); in the test with Escherichia coli, 12 µg/mL (≈ 13.9 µM); in the test with Staphylococcus aureus, 0.025 µg/mL (≈ 0.0289 µM); in test [1], 3 µg/mL (≈ 3.47 µM).

On to `CNC1=C2NC(=O)C(C)CC(=O)[C@@H]3C[C@@H]3[C@H](O)[C@@H](C)[C@@H](O)[C@@H](C)[C@H](OC(C)=O)[C@H](C)[C@@H](OC)/C=C/O[C@@]3(C)Oc4c(C)c(O)c(c(c4C3=O)C1=O)C2=O` (stereo partly specified), for which the MIC in the test on Staphylococcus aureus was 0.5 µg/mL (≈ 0.675 µM).

For the origin of these results see ChEMBL document CHEMBL3272149, “Synthesis and antibacterial activity of some derivatives of tolypomycinone. Relationship between structure and activity in ansamycins” (J Med Chem, 1977).
